Published values pooled from the literature.
Protocols differ between the studies behind these lines.
Target: Calcium/calmodulin-dependent protein kinase type II subunit gamma (CAMK2G, Homo sapiens, UniProt Q13555)

Structure (SMILES)	read-out	action	method	concentration	measurement	result
COc1cc(-c2cc(-c3ccc(N4CCNCC4)cc3)cnc2C)cc(OC)c1OC	enzyme activity	inhibitor	–	0.1 µM	inhibition	1%
CNCc1ccccc1-c1csc([C@H](C)Nc2nc(C)nc3cc(OC)c(OC)cc23)c1	cell-free assay	–	competition with immobilised ligand	1 µM	remaining binding	90%
C#Cc1cccc(Nc2ncnc3cc(OCCOC)c(OCCOC)cc23)c1	cell-free assay	–	–	0.5 µM	remaining signal	115%
CNC(=O)c1cc(Oc2ccc(NC(=O)Nc3ccc(Cl)c(C(F)(F)F)c3)cc2)ccn1	cell-free assay	–	–	0.3 µM	inhibition	51%
CC(C)c1ccc(NC(=O)c2cccs2)c(-c2nc3ccccc3[nH]c2=O)c1	enzyme activity	inhibitor	–	1 µM	activity vs control	100%
O=C(Nc1cnn(-c2csc(C(=O)NC3COC3)c2)c1)Nc1c(F)cccc1Cl	enzyme activity	inhibitor	–	5 µM	remaining activity	90.1%
CS(=O)(=O)CCNCc1ccc(-c2ccc3ncnc(Nc4ccc(OCc5cccc(F)c5)c(Cl)c4)c3c2)o1	cell-free assay	–	–	0.5 µM	remaining signal	111%
CN([C@@H]1CCc2c(CC(=O)O)c3cc(S(C)(=O)=O)ccc3n2C1)S(=O)(=O)c1ccc(F)cc1	cell-free assay	–	competition with immobilised ligand	1 µM	remaining binding	100%
CN1CC(Oc2cnc(C#N)cc2-c2ccn3nc(NC(=O)C4CC4)cc3c2)C1	enzyme activity	inhibitor	–	1 µM	inhibition	10%
Nc1ncnc2occ(-c3ccc(NC(=O)Nc4cc(C(F)(F)F)ccc4F)cc3)c12	cell-free assay	–	–	20 µM	remaining signal	71%
CC(C)(O)[C@H]1CC[C@H](Nc2ccc3ncc(-c4cccc(C(F)(F)F)c4)n3n2)CC1	enzyme activity	inhibitor	–	1 µM	remaining activity	95.1%
O=C1NC(=O)c2cc(Nc3ccc(F)cc3)c(Nc3ccc(F)cc3)cc21	cell-free assay	–	–	0.5 µM	remaining signal	101%
CS(=O)(=O)c1cc(C2(NC(=O)c3cncc4c3cnn4-c3ccc(F)cc3)CC2)ccn1	cell-free assay	–	competition with immobilised ligand	1 µM	remaining binding	72%
O=C(Nc1nccs1)C(c1cc(F)ccc1O)N1Cc2ccccc2C1=O (centres unmarked)	enzyme activity	inhibitor	–	1 µM	inhibition	9%
O=c1nc(-c2ccccn2)sc2ccccc12	binding	–	competition with immobilised ligand	1 µM	remaining binding	96%
O=C(Nc1cnn(-c2csc(C(=O)NC3COC3)c2)c1)Nc1ccccc1Cl	enzyme activity	inhibitor	–	5 µM	remaining activity	96.4%
O=C1CCc2cc(Nc3cc(OC4CCOCC4)c([N+](=O)[O-])cc3Cl)ccc2N1	cell-free assay	–	competition with immobilised ligand	1 µM	remaining binding	100%
CC/C(=N\NC(=O)NCc1cccc(O)c1)c1ccc(O)c(C)c1O	enzyme activity	inhibitor	–	0.1 µM	inhibition	-5.1%
Cc1nc(Cc2cccc(C(F)(F)F)c2)sc1-c1ccc(C(N)=O)nc1	cell-free assay	–	competition with immobilised ligand	1 µM	remaining binding	93%
CC(C)(C)c1nc2c(s1)c1nc(N)ncc1c1ccc(NS(=O)(=O)c3c(F)cccc3F)c(F)c12	enzyme activity	inhibitor	radiometric	1 µM	remaining activity	118%
